assay: Toxicity liver stage against HepG2, at 10uM; format: cell-based; parameters: test concentration 10 uM, cell line HepG2-A16-CD81EGFP; details: human, HepG2-A16-CD81EGFP cells; read-out: INHIBITION
Procedure, shortened: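 Uninfected HepG2-A16-CD81EGFP cells, 3 × 10^3 per well, 1536-well, plated on prespotted compound at 10 μM final, parasite-free screening media added to match infected plates; puromycin 10 μM positive, DMSO 0.5% negative; run in parallel with 48 h PbLuc assay at 37 °C, 5% CO2; viability by CellTiter-Glo luminescence, normalized to controls.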

Row | Structure (SMILES) | cytotoxicity at 10 µM [%]
1 | Cc1cc(C(=O)NCc2ccccn2)no1 | -9.95
2 | O=S1(=O)[C@@H](c2ccccc2)[C@H](CO)CN1C1CC1 | -4.83
3 | COC1CN(C(=O)CC(C)(C)C)CCC(=O)N(C)c2ccccc21 (centres undefined) | -4.7
4 | COc1ccc(N2CCN(C(=O)COc3c(C)occc3=O)CC2)cc1 | -2.67
5 | CC1CC(=O)c2cc(C(=O)N3CCN(C)CC3)c(=O)[nH]c2C1 (centres undefined) | -6.32
6 | Cc1noc(C)c1CCC(=O)NCCc1cccs1 | -3.11
7 | Cc1cc(F)ccc1S(=O)(=O)NCC(O)c1cccn1C (centres undefined) | -5.62
8 | Cc1ncn(CCNC(=O)Nc2ccc(OC(F)(F)F)cc2)c(=O)c1C | -1.32
9 | Cc1nc(N(C)C)nc(C)c1NS(=O)(=O)c1ccc(OC(F)(F)F)cc1 | 7.23
10 | O=c1c2cnc(N3CCCCC3)nc2ccn1-c1ccccc1F | 2.77
11 | O=C(NCC1CCCO1)c1c(-n2cnnn2)sc2c1CCC2 (centres undefined) | -16.3
12 | COCc1n[nH]/c(=N/C(=O)COc2cnc(C)cc2O)s1 | 5.84
13 | CC(=O)c1cccc(NC(=O)Cn2cc(I)cn2)c1 | -1.87
14 | CCn1ncc(-c2cc(C(F)(F)F)nc(N3CCC(N)CC3)n2)c1C | -6
15 | CCN(Cc1ccccc1)c1ncnc2c(C)nn(CC)c12 | -2.48
16 | CSc1nc2ccsc2c(=O)n1CC(=O)N1CCCCC1C (centres undefined) | 7.08
17 | CCN1CCCC1(C)c1nc(C)cc(N)n1 (centres undefined) | -2.17
18 | O=C(CN1CCCC1)N1CCCC1c1nc(O)cc(-c2ccccn2)n1 (centres undefined) | -10.7
19 | CC(NCC1(N(C)C)CCOCC1)c1ccc(Cl)cc1 (centres undefined) | -3.19
20 | COCCNC(=O)N1CCC(NC(C)C)CC1 | 7.96
21 | Cn1cc(C(NCCc2ccccn2)c2cccc(F)c2)cn1 (centres undefined) | 9.73

Row | Structure (SMILES) | cytotoxicity at 10 µM [%]
22 | NC(=O)c1cn(CC2CC2)c(C2CC2)n1 | 0.524
23 | Cn1cc(C2(C)CN(C(=O)Nc3ccccc3F)CCO2)cn1 (centres undefined) | -5.23
24 | Cc1ccc(C(=O)NCCCn2cccn2)c(=O)[nH]1 | 3.54
25 | CC(=O)N1CCN(C(C)c2nnc(CC(C)C)o2)CC1 (centres undefined) | 6.88
26 | CCc1ccc(O)c(C(=O)N2CCCN(CC(=O)N(CC)CC)CC2)c1 | 6.62
27 | COCc1nc(C(=O)NS(=O)(=O)c2ccc(C)c(C)c2)cs1 | -8
28 | CC(C)CC(NCc1cscn1)c1ccccn1 (centres undefined) | 2.5
29 | Cc1ncc2c(n1)CN(CC(=O)N1CCc3sccc3C1)CC2 | 4.68
30 | Cn1cc(C2(C)CN(Cc3ccc(Cl)c(F)c3)CCO2)cn1 (centres undefined) | 4.98
31 | CN(C)c1ccc(NC(=O)N2CCc3sccc3C2)cn1 | -4.16
32 | CC(C)(C)OC(=O)N1CCCCC1C(=O)NCc1cc[nH]n1 (centres undefined) | 1.41
33 | COc1c(C2CCCN2C(=O)c2ccnn2C)c(C)nn1C (centres undefined) | 2.55
34 | CC(C)Cn1cnnc1C1CCCN1C(=O)OC(C)(C)C (centres undefined) | 0.514
35 | CC(C)(CO)CCCNC(=O)N1CCc2c(F)ccc(F)c2C1 | -2.18
36 | OC[C@@H](O)CN(CCC(F)(F)F)c1ncccn1 | 2.41
37 | Cc1ccc(CN(C)C(=O)CN2CCCC2c2cnn(C)c2)cc1 (centres undefined) | -1.6
38 | O=C(CCN1CCOCC1)Nc1cccc(CNCc2ccsc2)c1 | -4.66
39 | CCc1csc(NC(=O)Nc2c(C)n[nH]c2C)n1 | -3.41
40 | Cn1cc(C2CCCN2C(=O)CCn2ccc3ccccc32)cn1 (centres undefined) | 8.84
41 | Cc1ccc(S(C)(=O)=O)cc1C(=O)NS(=O)(=O)c1ccc(Cl)cc1 | -13.5
42 | CNC(=O)CC1CCN(C(=O)Nc2ccc(-c3cc[nH]n3)cc2)CC1 | 6.8

Row | Structure (SMILES) | cytotoxicity at 10 µM [%]
43 | CCOc1ncccc1CNC(=O)N1CCCC1c1ccncc1 (centres undefined) | 21.2
44 | Cc1cc(F)c(S(=O)(=O)NCCCN2CCC(O)CC2)cc1F | -25.9
45 | NC(=O)Nc1cccc(Oc2ccccn2)c1 | 4.39
46 | COC(=O)c1ccoc1COC(=O)CCc1ccc(OC)c(OC)c1 | 5.27
47 | Cc1nc(COC[C@H]2CC[C@H]3[C@H](CCN3C(N)=O)O2)cs1 | -81.2
48 | O=C(CC1CC1)NCc1cn2c(n1)CN(C(=O)C1CCOCC1)CC2 | -73.2
49 | COCC(=O)N1CC[C@H]2O[C@@H](C)C[C@H]2C1 | -66.1
50 | O=C(O)C(c1cccc2c1OCC2)N1CCC(N2CCCC2)CC1 (centres undefined) | 8.12
51 | CC(c1cccc(-c2ccc(C(=O)O)cc2Cl)c1)N(C)C (centres undefined) | -2.25
52 | CS(=O)(=O)NC1CCN(Cc2ccc(OCc3ccccn3)cc2)CC1 | 1.63
53 | CCn1ncc2c1NC(=O)CC2c1cnc(-c2ccccn2)nc1 (centres undefined) | -7.76
54 | CN(Cc1ccc(C(=O)NCC2COCCO2)c(=O)[nH]1)CC(C)(C)C (centres undefined) | 3.21
55 | CCc1ccc(OCCN(C)C(=O)c2ccncc2Cl)cc1 | -2.91
56 | Cc1cccc(CNCC2(O)CCCN(CC3CCCCC3)C2=O)n1 (centres undefined) | -10.5
57 | CN(CCc1ccccc1)c1cnn(Cc2ccccn2)c(=O)c1 | -7.03
58 | COc1ccc(C(=O)N2C[C@@H](C(=O)O)[C@H](c3ccccc3)C2)c(C)c1 | 5.23
59 | COc1cnc(N2CCCC(c3ncc[nH]3)C2)nc1 (centres undefined) | -0.268
60 | O=C(NCc1nnc2n1CCC2)c1ccc(C2CCCO2)s1 (centres undefined) | -12.4
61 | CC(c1nccs1)N(C)S(=O)(=O)NCc1ccccc1 (centres undefined) | -2.34
62 | CCC(O)Cn1nc(CCSC)nc1-c1ccc2[nH]ccc2c1 (centres undefined) | 4.96
63 | Cc1ccc2c(c1)C(NC(=O)C1CCN(S(C)(=O)=O)CC1)CC(C)(C)O2 (centres undefined) | 2.22

Row | Structure (SMILES) | cytotoxicity at 10 µM [%]
64 | Cc1cccc(=O)n1CCCNc1ncnc2c1CCNCC2 | -9.53
65 | CCCNC(=O)N1CCC(Oc2cc(C)ccc2F)(C(=O)O)CC1 | -23.8
66 | N#Cc1cccnc1N1CCC2(CCCN(C3CCOCC3)C2=O)C1 (centres undefined) | -9.21
67 | O=C(c1cc(COc2ccc3c(c2)OCO3)[nH]n1)N1CCCC1 | -0.526
68 | COC(C(=O)N1CCN(c2cccc(Cl)c2)C(=O)C1)c1ccccc1 (centres undefined) | -9.09
69 | CC(NC(=O)NCCCn1cncn1)c1ccc(F)cc1 (centres undefined) | -9.92
70 | Cc1ccsc1CN(C)C(=O)c1cc2c([nH]c1=O)CCCC2=O | -5.36
71 | CSc1ccc(CNC(c2ccc(F)cc2)c2nccn2C)cc1 (centres undefined) | -10.8
72 | O=C(CCNc1ncccn1)Nc1cc(C(F)(F)F)c[nH]c1=O | -6.45
73 | CCN(CC1CCOC1)C(=O)Nc1ccc(OCC(F)(F)F)nc1 (centres undefined) | -11.3
74 | O=C(Cc1cn2ccsc2n1)N1CCCC(n2ccnc2)C1 (centres undefined) | -8.22
75 | CC(C)C(CNC(=O)NCc1cc[nH]n1)N1CCOCC1 (centres undefined) | -7.48
76 | Cn1cnc2c1CCN(Cc1cccc(C(N)=O)c1)C2 | -16.8
77 | Cc1ccc(C(=O)Nc2cn[nH]c2)cn1 | -6.1
78 | Cc1nc(C2CCCN2C(=O)c2cnns2)no1 (centres undefined) | -3.71
79 | CC(NC(=O)N(C)Cc1ccsc1)c1ccc2c(c1)CCC(=O)N2 (centres undefined) | -7.23
80 | CCn1ccnc1CN1CCCN(C(=O)c2sccc2C#N)CC1 | -8.08
81 | CC(Cn1cncc1-c1cnn(C2CCCCC2)c1)N1CCCCC1 (centres undefined) | 2.87
82 | Cc1nccn1-c1cccc(C2CCCN2)n1 (centres undefined) | 10.6
83 | CCOC(=O)[C@]12CCCN(Cc3nccs3)C[C@H]1CN(C(C)=O)C2 | -2.99
84 | c1cc(CNCc2ccc3c(c2)CCO3)cc(N2CCOCC2)n1 | 11.1
